The record followed here is ChEMBL document CHEMBL1126093, “Structural features of substituted purine derivatives compatible with depletion of human O6-alkylguanine-DNA alkyltransferase” (J Med Chem, 1992).

Active and inactive are the calls of the source. The calls are words filed in the database; no cut-off is given here.

In test [1] the target is T1, Methylated-DNA--protein-cysteine methyltransferase (Homo sapiens) (UniProt P16455).
T1 sequence (whole entry): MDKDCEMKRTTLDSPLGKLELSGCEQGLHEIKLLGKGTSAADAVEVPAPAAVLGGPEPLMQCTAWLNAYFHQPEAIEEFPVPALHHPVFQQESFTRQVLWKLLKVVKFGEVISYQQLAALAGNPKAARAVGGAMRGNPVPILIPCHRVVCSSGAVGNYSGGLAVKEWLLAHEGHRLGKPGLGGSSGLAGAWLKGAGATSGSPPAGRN
As to the kind of experiment: In vitro inhibition of human alkyl transferase in HT-29 cell-free extracts. A digest of the protocol:
(§1)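 HT29 crude cell extract incubated 30 min with derivative (0–400 μM, from 100 mM DMSO stocks) in 50 mM Tris-HCl pH 7.5, 0.1 mM EDTA, 5 mM DTT. Remaining AGT activity measured as loss of O⁶-[³H]methylguanine from [³H]methylnitrosourea-methylated calf thymus DNA. Dose for 50% inactivation read from %-activity-remaining vs dose plots; at least duplicates averaged.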

The target of test [2] is T1, Methylated-DNA--protein-cysteine methyltransferase (Homo sapiens). As to the kind of experiment: Inhibitory activity against alkyl transferase in HT-29 cells. Type of test: cell-based. In short, it runs like this: (§2)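 HT29 cells plated at 5 × 10⁶ per T75 flask and grown 3 days. Medium then replaced with medium holding increasing derivative concentrations (range 0.05–400 μM where soluble) for 4 h. Cells rinsed with PBS, harvested, frozen at -80 °C, then extracted. AGT activity assayed by O⁶-[³H]methylguanine loss from [³H]methylated DNA. 50% inactivation dose taken from plots; at least duplicates.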

Test [3] shares this target. As to the kind of experiment: Inhibitory activity against alkyl transferase in HT-29 cell-free extracts; inactive. In short, it runs like this:
as §1

Test [4] shares this target. As to the kind of experiment: The compound was tested for its inhibitory activity against alkyl transferase in HT-29 cells; inactive. The test is classed as cell-based. In short, it runs like this:
as §2

For the compound `Nc1nc(OCc2ccc(Cl)cc2)c2[nH]cnc2n1`, the ED50 in test [1] was 0.2 µM; in test [2] it was 0.08 µM.

`Cc1ccc(COc2nc(N)nc3c2ncn3C2O[C@H](CO)[C@@H](O)[C@H]2O)cc1` (some centres undefined): the ED50 in test [1] was determined as 9 µM; in test [2] it was 3 µM.

On to `CCOC(=O)Cn1cnc2c(OCc3ccccc3)nc(N)nc21`, for which the ED50 was 30 µM in test [1] and 3 µM in test [2].

In the case of `N#CCn1cnc2nc(N)nc(OCc3ccccc3)c21`, the ED50 result in test [3] was “inactive”.

On to `CCC(O)Cn1cnc2c(OCc3ccccc3)nc(N)nc21` (centres undefined), for which the ED50 in test [1] was 13 µM; in test [2], 2 µM.

Take `Nc1nc(OCc2ccccc2)c2c(ncn2CC(=O)O)n1`: the ED50 result in test [4] is “inactive”.

Take `Nc1nc(OCc2ccccc2)c2ncn(CC(=O)O)c2n1`: the ED50 entry in test [4] was “inactive”. The compound further returned an ED50 in test [1] of 157 µM.

With `Cc1ccc(CSc2[nH]c(N)nc3ncnc2-3)cc1`, the ED50 result in test [3] was “inactive”.

As to `c1ccc(COc2[nH]cnc3ncnc2-3)cc1`, the ED50 was 85 µM in test [1] and 36 µM in test [2].

For the compound `NC(=O)Cn1cnc2nc(N)nc(OCc3ccccc3)c21`, the ED50 result in test [3] is “inactive”.

As for `CCC(O)Cn1cnc2nc(N)nc(OCc3ccccc3)c21` (centres undefined), the ED50 entry in test [3] was “inactive”.

Consider `Nc1nc(OCc2ccccc2)c2ncn(C3O[C@H](CO)[C@@H](O)[C@H]3O)c2n1` (some centres undefined), for which the ED50 in test [1] was determined as 11 µM; in test [2], 2 µM.

For `COc1nc(N)nc2nc[nH]c12`, the ED50 stood at 350 µM in test [1] and 120 µM in test [2].

As to `Nc1nc(SCc2ccc([N+](=O)[O-])cc2)c2ncn([C@@H]3O[C@H](CO)[C@@H](O)[C@H]3O)c2n1`, the ED50 result in test [3] is “inactive”.

With `N#CCn1cnc2c(OCc3ccccc3)nc(N)nc21`, the ED50 in test [1] is 13 µM; in test [2], 0.8 µM.

On to `Cc1ccc(COc2nc(N)nc3nc[nH]c23)cc1`, for which the ED50 was 0.2 µM in test [1] and 0.08 µM in test [2].

In the case of `Nc1nc(SCc2ccccc2)c2[nH]cnc2n1`, the ED50 entry in test [3] was “inactive”.

In the case of `NC(=O)Cn1cnc2c(OCc3ccccc3)nc(N)nc21`, the ED50 stood at 47 µM in test [1] and 7.5 µM in test [2].

As to `Nc1nc(OCc2ccc(Cl)cc2)c2ncn(C3O[C@H](CO)[C@@H](O)[C@H]3O)c2n1` (some centres undefined), the ED50 in test [1] is 10 µM; in test [2], 5 µM.

`Nc1nc(OCc2ccc(F)cc2)c2[nH]cnc2n1`: the ED50 came to 0.2 µM in test [1] and 0.05 µM in test [2].

With `Nc1nc(OCc2ccccc2)c2ncn([C@H]3C[C@H](O)[C@@H](CO)O3)c2n1`, the ED50 was 2 µM in test [1] and 0.5 µM in test [2].

As to `C=CCOc1nc(N)nc2nc[nH]c12`, the ED50 in test [1] is 20 µM; in test [2], 4 µM.

Regarding `CCOC(=O)Cn1cnc2nc(N)nc(OCc3ccccc3)c21`, in test [3], the ED50 entry is “inactive”.

As to `Nc1nc(O)c2c(ncn2Cc2ccccc2)n1`, the ED50 entry in test [3] was “inactive”.
